Sampled rows, rich in hits. Any-hit rate of the full collection: about 1.8%.
GSTO1 counter = blocks human GSTO1 in RBBP9 counter-screen; inhibition, % at 5.96 µM; 1.1% of 300,000 active; recombinant GSTO1, activity-based probe fluorescence polarization; P78417; AID 1974;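 active = inhibition above the campaign mean inhibition plus 3 SD, cut at about 35% in these data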;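 note: 0% = GSTO1-1 with DMSO and 100% = wells lacking GSTO1-1 enzyme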
EBNA-1 inhibitor = blocks EBNA-1 binding to DNA. EBNA-1 DNA binding, fluorescence polarization. inhibition, % at 14.8 µM. 0.34% of 300,000 active. AID 1950; in the data active = inhibition above about 28%
ZTA DNA inh = ZTA (EBV) inhibition in EBNA-1 counter-screen; ZTA-DNA binding, fluorescence polarization; inhibition, % at 11 µM; 0.15% of 320,000 active; in the data active = inhibition above about 33%
procasp3 activ = procaspase-3 (human) activation. recombinant procaspase-3 D3A, Ac-DEVD-pNA absorbance 405 nm. AID 463141. activation, % at 8.5 µM. 0.11% of 330,000 active;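 active = activation above the mean of all tested compounds plus 3 SD, cut at about 21% in these data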;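 note: 0% = DMSO alone and 100% = DMSO wells spiked with extra 5 µM PC-3 D3A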
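Test system: Procaspase-3 D3A mutant, all three cleavage aspartates alanine | Dosing: Single dose, 8.5 µM nominal compound, 0.8% DMSO | Schedule: 1 h preincubation, 2 h reaction | Technique: 405 nm absorbance of p-nitroaniline, reads at 0 and 120 min | Repeats: One well per compound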
Apaf-1 inh = inhibitors of human Apaf-1 apoptosome; inhibition, % at 20 µM; O14727; reconstituted apoptosome caspase-3 activity, DEVD-Rh110 fluorescence; 0.71% of 330,000 active; active = inhibition of at least 40% at 20 µM;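 note: plate controls were DMSO wells for no effect and DEVD-CHO caspase inhibitor wells for full effect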
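Material: biochemical Apaf-1 apoptosome reconstitution. Medium: Hepes buffer, pH 7.5. Also added: cytochrome c activation, bis-DEVD rhodamine 110 substrate. Timing: 30 min compound preincubation, 50 min activation, room temperature. Measured by: rhodamine 110 fluorescence at Ex 480/Em 540 nm.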
procasp7 counter = activates human procaspase-7, counter-screen for procaspase-3 activators | recombinant procaspase-7, Ac-DEVD-pNA absorbance 405 nm; D23A/D198A/D206A triple mutant, cannot self-cleave; scale: DMSO 0, 5 µM enzyme 100 | 0.093% of 330,000 active | activation, % at 8.5 µM | AID 463210;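 active = percent activation above the screen-wide mean plus 3 SD, cut at about 25% in these data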
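buffer or medium = Zinc-free HEPES/NaCl buffer, pH 7.4 | material = Procaspase-7 triple mutant (PC-7 D3A) | input = 2 µM procaspase-7 mutant as dispensed | signal = Epi-absorbance of released pNA at 405 nm, two timepoints | timing = 1 h preincubation, 2 h reaction | replicates = singlicate compound testing | evaluation = % activation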
Starred values were filed as active, the others as inactive; . = no result given.

SMILES	GSTO1 counter	EBNA-1 inhibitor	ZTA DNA inh	procasp3 activ	Apaf-1 inh	procasp7 counter
COc1ccc(CNCC(O)(c2ccc(Cl)cc2)c2ccc(Cl)cc2)cc1OC	-4	-3	-20	-1	42*	2
O=C(N/N=C/c1ccccn1)c1ccc(Cl)c(Cl)c1	-7	-9	-3	-3	2	3
Cc1ccc(NC(=O)c2ccc(OCc3c(C)noc3C)cc2)nc1	.	.	16	-2	6	3
COc1ccccc1N(Cc1cc(=O)[nH]c2ccccc12)C(=O)c1cccc([N+](=O)[O-])c1	36*	-24	-16	4	17	2
CC(=O)NCc1ccc(C(=O)CCl)cc1	50*	6	18	4	-1	-8
CC(C)C[C@H](NC(=O)N1CCn2c1nc1ccccc12)C(=O)N1CCCCC1	-1	-3	0	-1	9	2
O=C1c2cccc3cccc(c23)C(=O)C1(O)O	63*	2	-14	-28	-4	-29
COc1c(Cl)cc(C(=O)NN)cc1Cl	-7	4	10	8	-2	-1
Nc1ccc(OC(=O)Nc2ccc(O)cc2)cc1	59*	-6	-2	-1	16	-27
CCS(=O)(=O)C1=NN2C(=N)/C(=C\c3ccc(OC(=O)c4ccco4)c(OC)c3)C(=O)N=C2S1	-6	7	-5	5	-3	10
Cc1cc(S(=O)(=O)Nc2c(NC3CCCCC3)c3ccccc3oc2=O)ccc1F	1	15	4	-1	18	-3
O=C(CSc1nnc(-c2ccccn2)o1)Nc1ccccc1Cl	7	-4	1	3	-4	-3
O=C(c1ccc(F)cc1)[C@@H]1[C@@H](C(=O)c2ccccc2)[C@@]2(C(=O)Nc3ccccc32)[C@H]2c3ccccc3C=CN12	7	2	15	4	73*	1
C/C(=N/Nc1ccc(C(=O)O)cc1)c1ccc(O)c(O)c1O	45*	-5	-4	-7	21	-13
CCN1CCN(c2ccc(NC(=O)CCc3c(C)nc4c(-c5ccccc5)c(C)nn4c3C)cc2)CC1	1	2	-7	10	48*	12
O=C(CCc1nc(-c2ccccc2Cl)no1)NC1CCCCC1	-4	-11	15	5	3	-1
CC1CCCCN1S(=O)(=O)c1ccc(C(=O)N(CCCN(C)C)c2nc3ccc(Br)cc3s2)cc1 (configuration not stated)	-4	0	0	-8	67*	-6
O=Cc1ccc(O)c(O)c1	4	-2	-1	3	-12	8
Cc1nn(CC(=O)OCC(=O)c2ccccc2)c(C)c1[N+](=O)[O-]	.	.	.	5	-2	-14
O=C(NC1CCCCC1)C(c1ccc(O)c(O)c1)N(C(=O)Cn1nnc2ccccc21)c1cccc(O)c1 (configuration not stated)	36*	0	7	3	-5	8
N#Cc1ccc(CN2CCN(C(=O)CNC(=O)Cc3ccccc3)CC2)cc1	.	.	.	.	10	.
Cc1ccc(-n2nc(C)c3c2OC(N)=C(C#N)C3c2ccc(F)cc2)cc1 (configuration not stated)	42*	5	3	0	3	-3
Cn1nc(N)c2c(-c3ccc(Cl)cc3)c(C#N)c(N)nc21	2	7	-18	-2	3	-10
O=C(O)c1ccccc1-c1ccccc1C(=O)Nc1ccc(F)cc1	0	-13	1	2	-12	6
COc1ccc(C(=O)N(CCc2ccccc2)Cc2ccccc2)cc1S(=O)(=O)N1CCOCC1	9	1	-13	5	45*	0
SMILES	GSTO1 counter	EBNA-1 inhibitor	ZTA DNA inh	procasp3 activ	Apaf-1 inh	procasp7 counter
CC(=O)Oc1ccc(-c2ccc(C(=O)OCC(=O)N(C)CC(=O)Nc3ccccc3Cl)cc2)cc1	-6	-1	7	5	8	-3
Cc1ccccc1-c1ccnc2[nH]n(-c3ccccc3)c(=O)c12	6	3	5	10	14	10
CC(=O)c1ccc(N(CC(=O)NCCc2ccccc2)C(=O)c2csnn2)cc1	1	-6	-7	-2	19	-6
CC1C/C(=C\c2cccnc2)C(=O)/C(=C/c2cccnc2)C1 (configuration not stated)	-12	-8	44*	-5	.	11
Cc1ccc(S(=O)(=O)N/N=C/c2ccc(O)c(O)c2)cc1[N+](=O)[O-]	50*	-3	16	-5	-4	-3
COC(=O)c1ccc(NC(=O)Nc2ccc(OC)cc2)cc1	14	-9	-7	6	8	0
O=C1CC(c2ccc(O)c(O)c2)Oc2c1ccc(O)c2O (configuration not stated)	44*	9	8	-11	-23	-16
COC1=C(Nc2ccc(O)cc2)C(=O)c2ccccc2C1=O	34	2	7	-16	11	-15
O=C(NCCN1C(=O)S/C(=C\c2ccc(OC(F)F)cc2)C1=O)C1=COCCO1	9	-12	2	11	4	1
COc1ccc(-c2csc(N3C(=O)C4C5c6ccccc6C(c6ccccc65)C4C3=O)n2)cc1 (configuration not stated)	4	3	3	2	8	9
COc1cccc(NC(=O)COC(=O)/C=C/c2ccc(Cl)cc2Cl)c1	-2	39*	9	5	25	-7
CCN(CC)CCNC(=O)c1ccc2c(c1NCCO)C(=O)c1ccccc1C2=O	25	-8	-15	4	54*	4
CCOc1ccc(NS(=O)(=O)c2ccc3[nH]cc(C(=O)N(CC)CC)c(=O)c3c2)cc1	36*	-7	-8	7	-2	0
Cc1c(Cl)cccc1N/C(=N/S(=O)(=O)c1cccs1)c1ccccc1	6	-2	0	2	2	5
COc1cc(C(=S)N2CCN(c3ccccc3Cl)CC2)cc(O)c1O	37*	10	8	-13	1	-27
COC1=C(N)C(=O)c2nc(-c3nc(C(=O)O)c(C)c(-c4ccc(OC)c(OC)c4O)c3N)ccc2C1=O	.	.	.	4	84*	0
O=C(NCc1ccc(Cl)cc1)c1ccccc1CCc1ccccc1	8	31*	-11	-1	14	6
COc1ccc(NC(=O)Nc2c(O)ccc3ccccc23)cc1	37*	4	-17	-2	32	-16
O=C(/C=C/c1ccco1)N(c1ccccn1)c1ccccn1	42*	6	12	4	1	5
Cc1ccc(C(=O)c2coc3ccc(O)c(Cl)c23)cc1	7	2	8	1	7	9
